According to ChEMBL document CHEMBL4480452, “Molecular recognition of a branched peptide with HIV-1 Rev Response Element (RRE) RNA” (Bioorg Med Chem, 2019):
Activity calls are given as the source filed them. No cut-off for these calls is given here.

Experiments:
[1] = target: Rev responsive element (RRE) RNA; assay: Binding affinity to HIV-1 rev response element SL-IIB RNA by 2-Aminopurine-based fluorescence spectrophotometric analysis; format: nucleic-acid assay, Human immunodeficiency virus 1
[2] = target: Rev responsive element (RRE) RNA; assay: Binding affinity to HIV-1 rev response element SL-IIB RNA in presence of 10 times TAR RNA by 2-Aminopurine-based fluorescence spectrophotometric analysis; format: nucleic-acid assay, Human immunodeficiency virus 1
Summary of the method: (§1)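 Same 2-AP titration, run with 10-fold excess of unlabeled competitor nucleic acid. Conditions: 0.1 μM refolded 2-AP RRE SL-IIB RNA, peptide 0–20 μM, pH 7.0 phosphate/KCl/MgCl2 buffer, ex 310 / em 372 nm. Kd from Hill fit, at least duplicate, SD.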

[3] = tested on: Rev responsive element (RRE) RNA; assay: Binding affinity to SL1 and SL2 regions of 234 nucleotide long HIV-1 NL4-3 rev response element RNA by SHAPE-MaP technology assay; format: nucleic-acid assay; conditions: Human immunodeficiency virus 1
Summary of the method: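 234-nt RRE RNA (5 pmol), renatured then folded at 37 °C for 15 min (70 mM Tris pH 8.0, 180 mM KCl, 8 mM MgCl2, 5% glycerol). Peptide added at 1:1 or 1:10 RNA:peptide for 15 min at 37 °C, then 1M7 for 5 min at 37 °C, with DMSO and denaturing controls. Read by MaP reverse transcription, PCR and sequencing; reactivity compared by nucleotide position.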

[4] = tested on: Rev responsive element (RRE) RNA; assay: Binding affinity to internal loop and upper stem/ apical loop regions of 5-32P-labeled HIV-1 NL4-3 rev response element SL-IIB RNA by RNases A and V1 based RNase protection assay; format: nucleic-acid assay; conditions: Human immunodeficiency virus 1
Summary of the method: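 5′-32P-labeled RRE SL-IIB (10 nM) with 200 nM unlabeled RNA, refolded at 95 °C for 3 min and snap-cooled. Incubated with peptide (0–20 μM) on ice for 4 h in 10 mM Tris pH 7, 100 mM KCl, 10 mM MgCl2. Digested on ice with RNase V1 (0.002 U, 10 min) or RNase A (20 ng, 1 h). Cleavage read on 12% denaturing PAGE by autoradiography.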

[5] = target: Rev responsive element (RRE) RNA; assay: Binding affinity to HIV-1 rev response element SL-IIB RNA in presence of 10 times RRE DNA by 2-Aminopurine-based fluorescence spectrophotometric analysis; format: nucleic-acid assay, Human immunodeficiency virus 1; summary of the method: as §1
[6] = tested on: Rev responsive element (RRE) RNA; assay: Binding affinity to HIV-1 NL4-3 5-32P-labeled rev response element SL-IIB RNA by RNases A and V1 based RNase protection assay; conditions: Human immunodeficiency virus 1
[7] = target: Rev responsive element (RRE) RNA; assay: Binding affinity to HIV-1 rev response element SL-IIB RNA in presence of 10 times no bulge RRE RNA by 2-Aminopurine-based fluorescence spectrophotometric analysis; format: nucleic-acid assay, Human immunodeficiency virus 1; summary of the method: as §1

SMILES | Kd [1] [nM] | further results
N=C(N)N[C@@H]1C[C@@H](C(=O)N[C@H]2CN[C@@H](C(=O)N[C@@H](Cc3ccc(O)cc3)C(N)=O)C2)N(C(=O)CN(CCNC(=O)[C@H](CCCCNC(=O)[C@@H]2C[C@@H](NC(=N)N)CN2C(=O)[C@H]2C[C@@H](N)CN2C(=O)[C@@H](N)CCCCNC(=O)c2cnccn2)NC(=O)[C@@H]2C[C@@H](NC(=N)N)CN2C(=O)[C@H]2C[C@@H](N)CN2C(=O)[C@@H](N)CCCCNC(=O)c2cnccn2)C(=O)Cn2cnc3c(=O)[nH]c(N)nc32)C1 | 1110 | –
N=C(N)N[C@H]1CN[C@H](C(=O)N[C@H]2CN[C@@H](C(=O)N[C@@H](Cc3cccc4ccccc34)C(=O)NCCCC[C@H](NC(=O)[C@H](Cc3cccc4ccccc34)NC(=O)[C@H]3C[C@@H](NC(=O)[C@@H]4C[C@@H](NC(=N)N)CN4)CN3)C(=O)NCCN(CC(=O)NCCN(CC(=O)N[C@@H](Cc3cccc4ccccc34)C(=O)N[C@@H](Cc3ccc(O)cc3)C(N)=O)C(=O)Cn3cnc4c(=O)[nH]c(N)nc43)C(=O)Cn3cnc4c(=O)[nH]c(N)nc43)C2)C1 | 660 | –
N=C(N)N[C@@H]1C[C@@H](C(=O)NCCN(CC(=O)N[C@@H](CCCCNC(=O)c2ccc(B(O)O)cc2)C(=O)N[C@@H](Cc2ccc(O)cc2)C(N)=O)C(=O)Cn2cnc3c(=O)[nH]c(N)nc32)N(C(=O)[C@H](CCCCNC(=O)[C@@H]2C[C@@H](NC(=N)N)CN2C(=O)[C@@H]2C[C@@H](NC(=N)N)CN2C(=O)[C@H]2C[C@@H](N)CN2)NC(=O)[C@@H]2C[C@@H](NC(=N)N)CN2C(=O)[C@@H]2C[C@@H](NC(=N)N)CN2C(=O)[C@H]2C[C@@H](N)CN2)C1 | 400 to 410 | Kd [2]: 3520 nM; Activity [3]: Active; Activity [4]: Active; Kd [5]: 1480 nM; Activity [6]: Active; Kd [7]: 1140 nM
N=C(N)N[C@H]1CN[C@H](C(=O)N2C[C@H](N)C[C@@H]2C(=O)NCCN(CC(=O)NCCCC[C@H](NC(=O)CN(CCNC(=O)[C@H]2C[C@@H](N)CN2C(=O)[C@@H]2C[C@@H](NC(=N)N)CN2)C(=O)Cn2cnc3c(=O)[nH]c(N)nc32)C(=O)NCCN(CC(=O)N[C@@H](CCCCNC(=O)c2cnccn2)C(=O)N[C@@H](CCCCNC(=O)c2ccc(B(O)O)cc2)C(=O)N[C@@H](Cc2ccc(O)cc2)C(N)=O)C(=O)Cn2cnc3c(=O)[nH]c(N)nc32)C(=O)Cn2cnc3c(=O)[nH]c(N)nc32)C1 | 1180 | –
N=C(N)N[C@@H]1C[C@@H](C(=O)N2C[C@H](N)C[C@@H]2C(=O)N[C@@H](Cc2ccc(O)cc2)C(N)=O)N(C(=O)[C@H]2C[C@@H](N)CN2C(=O)[C@H](CCCCNC(=O)[C@H]2C[C@@H](N)CN2C(=O)[C@@H]2C[C@@H](NC(=N)N)CN2C(=O)[C@H]2C[C@@H](N)CN2)NC(=O)[C@H]2C[C@@H](N)CN2C(=O)[C@@H]2C[C@@H](NC(=N)N)CN2C(=O)[C@H]2C[C@@H](N)CN2)C1 | 720 | –
N=C(N)N[C@@H]1C[C@@H](C(=O)N2C[C@H](NC(=N)N)C[C@H]2C(=O)N[C@@H](CCCCNC(=O)c2cnccn2)C(=O)N[C@@H](Cc2ccc(O)cc2)C(N)=O)N(C(=O)[C@H](CCCCNC(=O)[C@H](CCCCNC(=O)c2cnccn2)NC(=O)[C@H]2C[C@@H](NC(=O)[C@@H]3C[C@@H](NC(=N)N)CN3)CN2)NC(=O)[C@H](CCCCNC(=O)c2cnccn2)NC(=O)[C@H]2C[C@@H](NC(=O)[C@@H]3C[C@@H](NC(=N)N)CN3)CN2)C1 | 1300 | –
N=C(N)N[C@@H]1C[C@@H](C(=O)NCCCC[C@H](NC(=O)[C@@H]2C[C@@H](NC(=N)N)CN2C(=O)[C@H]2C[C@@H](N)CN2C(=O)[C@@H]2C[C@@H](NC(=N)N)CN2)C(=O)N[C@@H](CCCCNC(=O)c2cnccn2)C(=O)N[C@@H](CCCCNC(=O)c2cnccn2)C(=O)NCCN(CC(=O)N[C@@H](Cc2ccc(O)cc2)C(N)=O)C(=O)Cn2cnc3c(=O)[nH]c(N)nc32)N(C(=O)[C@H]2C[C@@H](N)CN2C(=O)[C@@H]2C[C@@H](NC(=N)N)CN2)C1 | 1120 | –
N=C(N)N[C@@H]1C[C@@H](C(=O)NCCN(CC(=O)N[C@@H](CCCCNC(=O)c2ccc(B(O)O)cc2)C(=O)N[C@@H](Cc2ccc(O)cc2)C(N)=O)C(=O)Cn2cnc3c(=O)[nH]c(N)nc32)N(C(=O)[C@H](CCCCNC(=O)[C@@H]2C[C@@H](NC(=N)N)CN2C(=O)[C@H]2C[C@@H](NC(=O)[C@@H]3C[C@@H](NC(=N)N)CN3)CN2)NC(=O)[C@@H]2C[C@@H](NC(=N)N)CN2C(=O)[C@H]2C[C@@H](NC(=O)[C@@H]3C[C@@H](NC(=N)N)CN3)CN2)C1 | 630 | –
